Rows were chosen to be rich in hits. Some 2.3% of all compounds tested hit in one or more screens of this group.
TRPC4 PAM: positive allosteric modulators of TRPC4, primary screen, cell-based, mouse TRPC4beta, HEK293 mu-opioid, Fluo-4 calcium; Short transient receptor potential channel 4 (Mus musculus), Q9QUQ5; DAMGO EC20, Fluo-4 Ca2+ flux; stronger effect = higher value; B-score at 10 µM; hit rate 0.42% among 310,000;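 active = B-score of calcium response area above 5 SD of library B-scores, with initial fluorescence ratio within 5 SD of library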
Target sequence (Q9QUQ5 whole entry, looked up): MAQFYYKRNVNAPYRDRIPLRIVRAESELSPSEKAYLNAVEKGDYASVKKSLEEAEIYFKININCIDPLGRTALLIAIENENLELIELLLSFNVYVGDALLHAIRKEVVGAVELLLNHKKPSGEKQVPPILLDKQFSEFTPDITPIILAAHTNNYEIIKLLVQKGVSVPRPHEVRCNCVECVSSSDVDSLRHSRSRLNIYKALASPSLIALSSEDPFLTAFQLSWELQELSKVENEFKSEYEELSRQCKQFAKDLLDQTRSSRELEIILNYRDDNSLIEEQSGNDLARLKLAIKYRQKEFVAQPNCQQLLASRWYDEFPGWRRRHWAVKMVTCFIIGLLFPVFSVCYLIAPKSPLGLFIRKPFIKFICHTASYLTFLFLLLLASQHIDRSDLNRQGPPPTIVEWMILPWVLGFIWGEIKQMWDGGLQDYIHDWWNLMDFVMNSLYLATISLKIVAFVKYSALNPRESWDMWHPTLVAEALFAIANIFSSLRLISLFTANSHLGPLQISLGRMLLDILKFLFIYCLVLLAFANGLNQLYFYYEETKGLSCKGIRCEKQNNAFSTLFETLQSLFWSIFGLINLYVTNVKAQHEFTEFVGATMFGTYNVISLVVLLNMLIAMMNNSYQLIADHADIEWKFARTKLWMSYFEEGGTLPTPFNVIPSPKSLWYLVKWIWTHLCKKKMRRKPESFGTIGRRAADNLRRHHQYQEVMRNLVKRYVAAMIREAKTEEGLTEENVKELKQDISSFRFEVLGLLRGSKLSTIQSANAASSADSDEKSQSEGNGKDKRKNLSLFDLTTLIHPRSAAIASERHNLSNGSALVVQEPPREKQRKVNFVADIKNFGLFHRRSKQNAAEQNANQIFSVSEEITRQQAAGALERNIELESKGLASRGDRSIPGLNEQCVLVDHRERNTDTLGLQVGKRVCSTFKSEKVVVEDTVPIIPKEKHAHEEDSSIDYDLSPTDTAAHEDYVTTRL
TRPC4 act: activators of mouse TRPC4 channel, primary screen, Fluo4 calcium, HEK293 TRPC4beta/mu-opioid cells; hit rate 0.49% among 310,000; Fluo4 calcium fluorescence; stronger effect = higher value; B-score at 10 µM;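 active = B-score above 5 SD of library B-scores, and initial fluorescence ratio not above library mean plus 5 SD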;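 note: positive B-score marks a calcium rise read as TRPC4 activation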
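System: HEK293 cells stably co-expressing mouse TRPC4beta and mu-opioid receptor; Schedule: Fluo4 dye loading 45 min at room temperature, 110 s recording; Detection: Fluo4 fluorescence, kinetic; Evaluation: B-scored integrated calcium fluorescence ratio; Controls: buffer (low) and maximal DAMGO (high).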
TRPC6 inhibitor: mouse TRPC6 channel inhibitors, primary screen, cell-based, HEK293, membrane potential dye; Short transient receptor potential channel 6 (Mus musculus), Q61143; ACh-evoked depolarization; stronger effect = lower value; hit rate 1.1% among 310,000; B-score at 10 µM;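 active = B-score under library mean minus 3 SD, initial fluorescence not abnormally high, positive integrated signal ratio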;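 note: B-score derived from integrated fluorescence ratio over the kinetic read; more negative B-score means stronger inhibition of depolarization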
TRPC4 inh: inhibitors of mouse TRPC4 channel, primary screen, Fluo4 calcium, HEK293 TRPC4beta/mu-opioid cells. hit rate 0.39% among 300,000. DAMGO-evoked Fluo4 calcium flux; stronger effect = lower value. B-score at 10 µM. AID 2247, 2010. Short transient receptor potential channel 4 (Mus musculus), Q9QUQ5;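 active = B-score over 3 SD under the library average, no early fluorescence shift, positive overall ratio signal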
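System: stable TRPC4beta/mu-opioid receptor HEK293 cells; Dosing: single-point compound dosing; Measured by: Fluo4 Ca2+ flux fluorescence; Read-out basis: per-well B score of integrated baseline-normalized Fluo4 ratio.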
TRPC6 activator: mouse TRPC6 channel activators, primary screen, cell-based, HEK293, membrane potential dye; AID 2550, 2010; hit rate 0.13% among 310,000; B-score at 10 µM; HEK293-TRPC6 membrane potential dye fluorescence; stronger effect = higher value; Short transient receptor potential channel 6 (Mus musculus), Q61143;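 active = B-score of the integrated fluorescence ratio above library mean plus 3 SD, and starting fluorescence ratio within library mean plus 5 SD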;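 note: higher score means more depolarization so channel activation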
Of the large screens only hits and unclear results are named; the others gave an inactive call.

CC1(C)C(=O)Nc2ccccc2N1C(=O)COC(=O)C1CCCCC1	TRPC4 PAM 10
COc1ccc(C(=O)C2CCCN(Cc3cn[nH]c3-c3ccc(F)cc3)C2)cc1OC (centres undefined)	TRPC4 act 44
O=C(CCS(=O)(=O)c1ccccc1)NC1CCCCC1	none
CN(CC(=O)NCCCc1ccccc1)S(=O)(=O)c1ccc(Br)cc1	none
O=C(NC(=S)NNC(=O)c1cccs1)c1ccc(Br)o1	TRPC4 act 180
Cc1ccc(-n2cc(CN3CCC(O)(c4ccccn4)CC3)c(-c3ccc(F)cc3)n2)cc1	TRPC4 act 77
Cc1ccc(CNC(=O)CCCCCNC(=O)N2CCn3c2nc2ccccc23)cc1	none
CC(C)(C)C1CCc2c(sc(NC(=O)C3CC=CCC3C(=O)O)c2C#N)C1 (centres undefined)	TRPC4 inh -6
O=C(OCC(=O)N1CCCC1=O)c1cccc(S(=O)(=O)N2CCOCC2)c1	none
O=c1c(Cc2ccccc2)c(O)ccn1CCc1cnc[nH]1	TRPC4 act 129
NCCNc1ccc([N+](=O)[O-])c(NC2CC2)c1	TRPC4 PAM 16
CCN1CCN(c2ccc(S(=O)(=O)N3CCOCC3)cc2NC(=O)c2ccccc2SC)CC1	TRPC4 act 175
O=S(=O)(Nc1cccc(CCc2ccccn2)c1)c1cc(Cl)ccc1Cl	TRPC4 PAM 13
CCCN1C(=O)c2ccccc2NC1c1ccc(O)c(OCC)c1 (centres undefined)	none
CC(NC(=O)C(=O)N1CCCCC1)C(c1cccs1)N1CCN(c2ccccc2)CC1 (centres undefined)	none
COC(CNC(=O)c1ccc2c(c1)ncn2-c1cccc(F)c1)OC	none
COc1ccc(CCN2CCCC(CN(C)C(=O)c3ccoc3)C2)cc1 (centres undefined)	TRPC4 PAM 19
O=[N+]([O-])c1ccc(C[n+]2cccc(O)c2)cc1	TRPC4 act 168
CNC(=S)NNC(=O)c1cccn(Cc2cccc(Cl)c2)c1=O	TRPC4 PAM 13
COc1ccc(F)cc1C(=O)C1CCCN(C(=O)c2ccccc2N(C)C)C1 (centres undefined)	none
CCN(c1cccc(C)c1)S(=O)(=O)c1ccc2c(c1)N(C(C)=O)CCS2	none
Clc1ccc(CN2C3=NCCCN3c3ccccc32)cc1	none
CC(C)(C)N1C(=O)[C@H]2[C@@H](c3ccc(Br)cc3)N3C(=O)N(c4cccc(Cl)c4)C(=O)[C@@]3(Cc3ccccc3)[C@H]2C1=O	none
Cc1ccc(C)c(NC(=S)NCC(c2ccccc2)N(C)C)c1 (centres undefined)	TRPC4 act 180
C=CCN1C(=S)CC(c2ccccc2)=Nc2ccccc21	none
C=CCC1NS(=O)(=O)OC(CCc2ccccc2)C1O (centres undefined)	none
O=C(c1cc2c(s1)-c1ccccc1S(=O)(=O)C2)N1CCN(Cc2ccccc2)CC1	TRPC4 PAM 10
Cc1ccccc1C(=O)Nc1c(C(=O)N(CCN(C)C)Cc2ccco2)oc2ccccc12	TRPC4 act 45, TRPC4 inh -6
Cc1c(Cl)cccc1NC(=S)NCC(c1cccnc1)N(C)C (centres undefined)	TRPC4 act 85
CC(=O)Nc1ccc(Nc2nc(C)nc3c2oc2ccccc23)cc1	none
COc1ccc2c(Cl)c(-c3nnc4n3CCCCC4)sc2c1	TRPC4 act 167
Cc1ccc2c(c1)N(CC(=O)NCCCN1CC(C)CC(C)C1)C(=O)c1cccnc1O2 (centres undefined)	none
COc1cc(CN2CCCC(CO)(Cc3ccccc3C)C2)cc2c1OCO2 (centres undefined)	TRPC4 inh -6
CCOCCSC1=C(C#N)C(c2cccs2)C(C(C)=O)=C(C)N1 (centres undefined)	TRPC4 inh -6
CC(C)Cc1ccc(C(C)C(N)=NCCc2ccccc2)cc1 (centres undefined)	TRPC4 PAM 10
NS(=O)(=O)c1ccc(N2N=C(c3ccccc3)CC2c2ccccc2)cc1 (centres undefined)	TRPC4 PAM 11
COc1ccc(NC(=O)C2CCCN2C(=O)NC2CCCCC2)c(OC)c1 (centres undefined)	none
CCc1cc(=O)oc2c(CNCc3ccccc3F)c(O)c(Cl)cc12	TRPC4 PAM 17
COC(=O)c1ccc(N2CCN(C)CC2)c(NC(=O)COc2cccc(C)c2)c1	TRPC4 act 63
CN(C)CCCN(C(=O)CCc1ccccc1)c1nc2ccc(Br)cc2s1	none
CCCCn1c(NCc2ccc(N(C)C)cc2)nc2ccccc21	TRPC4 inh -6
Cc1cccc(C)c1NC(=O)Cn1c(=O)n(CCCC(=O)NC2CCN(Cc3ccccc3)CC2)c(=O)c2ccccc21	none
Cc1ccc(-n2cccn2)c(CN2CCCC(CNC(=O)c3ccc(F)cc3)C2)c1 (centres undefined)	none
O=C(O)c1ccc(NC2=C(Cl)C(=O)c3ccccc3C2=O)cc1	TRPC4 inh -5
COc1c(S(=O)(=O)NCCCn2ccnc2)ccc(Cl)c1Cl	none
Cc1sc2ncnc(NC3CCN(Cc4ccccc4)CC3)c2c1C	TRPC4 act 193
CCC(=O)N(C)CCc1cc2c(c(OC)c1/C=N/NC(=O)c1ccc(Br)cc1)OCO2	TRPC4 inh -7
COCCOC1CCN(C(=O)C2CCC(=O)N(CCc3ccccc3)C2)CC1 (centres undefined)	none
Clc1cccc(COn2c(-c3ccc(Cl)cc3Cl)nc3ncccc32)c1	TRPC4 inh -6
COCCNC(=O)C(=O)NCC(c1ccc2c(c1)OCO2)N1CCN(c2ccc(F)cc2)CC1 (centres undefined)	none
CCCCn1c2ccc(F)cc2c2nnc(SCCN3CCOCC3)nc21	none
Cc1ccc(Cn2c(=N)c(C(=O)NC3CCCCC3)cc3c(=O)n4ccccc4nc32)cc1	TRPC4 PAM 20
CCOCCCn1c(SCC(=O)Nc2ccc3[nH]c(=O)[nH]c3c2)nc2ccccc2c1=O	none
CNS(=O)(=O)c1ccc(NC(=O)Nc2cccc(F)c2)cc1	TRPC4 act 44
O=C(OCC(=O)N1CCOCC1)c1cccc(S(=O)(=O)N2CCCc3ccccc32)c1	TRPC4 PAM 15
Cc1[nH]c2ccc(Br)cc2c(=O)c1CN1CCOCC1	TRPC4 PAM 12
CC(C)Cc1nc(N2CCN(C(=O)C(C)C)CC2)c(C#N)c2c1CCC2	TRPC4 PAM 25
CC1=C(C)CC(C(=O)NCCCN2CCCC2=O)C(C(=O)O)C1 (centres undefined)	none
CCc1cc(-c2[nH]ncc2-c2nc3ccccc3n2C)c(O)cc1O	none
Cn1c(=O)c2sccc2n2c(CCCC(=O)NC3CCN(Cc4ccccc4)CC3)nnc12	TRPC4 PAM 14
COc1ccc(C(CNC(=O)CN2C(=O)NC3(CCCC3)C2=O)N(C)C)cc1 (centres undefined)	TRPC4 act 134
NC(=O)CSc1nnc(SCc2ccc(F)cc2)s1	none
CCOC(=O)c1c(C)[nH]c(C)c1S(=O)(=O)NCc1ccccc1C	none
CN(C)C(CNC(C(=O)Nc1ccc([N+](=O)[O-])cc1Br)c1ccccc1)c1ccccc1 (centres undefined)	TRPC4 act 74
OCCNc1nc2ccccc2n1CCN1CCCCC1	TRPC4 inh -6

High-throughput results (PubChem)
